Assay outcomes: PubChem BioAssay, several laboratories
Autophagy HCS – autophagy modulation, high-content screen; calls only at 10 µM (by protocol); 190,000 compounds, 0.98% hits; MEF GFP-LC3 puncta imaging; test concentration mostly 10 µM;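 active means percentage of spot-positive cells more than 3 SD above its plate mean, without a fluorescence outlier flag or 80% toxicity; inconclusive means no clear call, values can overlap the other calls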;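 further: spot-positive cell cutoff set from DMSO-treated cells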
Insulin prom up – MIN6 insulin promoter up-regulation. z-score at 5 µM. MIN6 insulin promoter-GFP reporter, high-content imaging; stronger effect = higher value. 190,000 compounds, 0.3% hits. AID 1625;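 active means z-score above 3 at 5 µM with at least 500 cells counted in the well; inconclusive means wells under 500 cells, flagged as cytotoxic or low count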
Dynein transport – dynein cargo transport inhibition; z-score, hits read low; AID 1381; 3617.4 mouse cells, GR-EGFP nuclear translocation imaging; test concentration mostly 20 µM; stimulated with dexamethasone, 1 µM; stronger effect = lower value; 220,000 compounds, 0.47% hits;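 active means plate z-score of nuclear minus cytoplasmic receptor signal below a set negative limit, without overly bright fluorescence or cell loss, cut at about -3.5 in these data, passing the limit was not always enough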;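 further: z-score of nuclear minus cytoplasmic ring GR-EGFP intensity difference per well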
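Schedule: 48 h induction, then 1 h compound, then 30 min agonist, 37 °C. Buffer or medium: tetracycline-free induction medium containing charcoal-stripped FBS. Reagent: 1.0 µM final dexamethasone stimulus. Evaluation: nuclear versus cytoplasmic GR-EGFP signal, averaged per well. Signal: high-content fluorescence imaging after fixation.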
HSV replic up – increases HSV replication in cells; maximum fold increase; HSV replication augmentation in cells, fold increase; AID 1956; 220,000 compounds, 0.005% hits; in the data active means maximum fold increase above about 1.5; inconclusive means no clear call, values can overlap the other calls; tested in PC3 cells
Furin inh – inhibitors of human furin. 220,000 compounds, 0.061% hits. inhibition, % at 20 µM or 30 µM. P09958. purified furin, fluorogenic substrate cleavage; in the data active means inhibition above about 25%
Target sequence (P09958 108-714 limits assumed): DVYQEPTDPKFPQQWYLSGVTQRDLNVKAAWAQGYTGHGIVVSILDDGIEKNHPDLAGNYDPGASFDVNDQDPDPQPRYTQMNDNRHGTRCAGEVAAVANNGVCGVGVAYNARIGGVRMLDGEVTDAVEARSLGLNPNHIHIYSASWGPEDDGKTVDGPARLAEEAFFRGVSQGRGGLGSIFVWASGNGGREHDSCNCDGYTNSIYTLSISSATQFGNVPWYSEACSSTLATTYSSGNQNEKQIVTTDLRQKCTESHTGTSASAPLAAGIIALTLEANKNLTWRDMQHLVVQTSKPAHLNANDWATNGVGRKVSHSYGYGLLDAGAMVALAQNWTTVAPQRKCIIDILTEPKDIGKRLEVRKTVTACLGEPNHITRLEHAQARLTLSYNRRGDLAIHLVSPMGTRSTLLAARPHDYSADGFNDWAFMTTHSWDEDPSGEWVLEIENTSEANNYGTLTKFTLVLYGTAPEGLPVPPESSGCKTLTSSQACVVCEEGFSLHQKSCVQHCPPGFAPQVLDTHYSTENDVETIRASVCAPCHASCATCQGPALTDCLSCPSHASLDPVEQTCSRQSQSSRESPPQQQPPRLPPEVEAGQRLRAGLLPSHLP
INS promoter inh – TRM-6 insulin promoter activity inhibition; TRM-6 cells (human fetal islet line), insulin promoter-eGFP reporter, imaging; reporter expression induced with tamoxifen; inhibition, % at 2 µM; AID 1273; 130,000 compounds, 0.9% hits;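 active means inhibition above the mean plus 3 SD, with well images judged a real hit on visual review, cut at about 60% in these data, passing the limit was not always enough; inconclusive means inhibition over the cutoff but images rejected on review; inactive means inhibition not above the cutoff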
Numbers without * were called inactive; i = inactive; ? = inconclusive; / = no result shown; + = active, no number. In the library only some 2% were active in any assay of this set; here they are far more common.

SMILES	Autophagy HCS	Insulin prom up	Dynein transport	HSV replic up	Furin inh	INS promoter inh
O=C(O)COc1c(Cl)cc(/C=C2/NC(=O)NC2=O)cc1Br	i	-0.1	-0.825	i	-11.3	-20.0
N#Cc1ccc(CSc2nnc(NC(=O)c3ccc4ncsc4c3)s2)cc1	i	4.4*	-0.274	i	-30.4	/
COc1cccc(/C=N/NC(=S)Nc2cccnc2)c1	+	-0.4	0.25	i	-1.5	10.5
CCOC(=O)c1ccc(NC(=O)Nc2ccc3c4c(cccc24)C(=O)N3CC)cc1	+	-0.27	0.493	i	-12.9	36.4
O=C(c1ccc(Oc2ccccc2)cc1)c1nc2c(n1O)CCCC2	i	0.7	-0.201	i	-7.9	0.0
O=C(c1ccccc1)c1cc([N+](=O)[O-])ccc1N1CCOCC1	i	-0.61	-0.528	i	-0.2	/
CCOc1ccccc1N/C=C(\C#N)c1nc2ccccc2n1C	i	0.93	0.833	i	-16.8	72.4*
CC(Sc1nnc(-c2ccc(O)cc2)o1)C(=O)Nc1cccc2ccccc12 (stereo not given)	i	0.11	4.26	i	-10.9	77.4*
O=C(/C=C/c1ccco1)NC(=S)Nc1ccccc1N1CCOCC1	i	-0.97	-0.0682	i	-2.4	-25.7
COc1ccc(-c2nc(N)c(C#N)c(-c3cccnc3)c2C)cc1	/	-0.74	-0.112	i	-4.6	/
Cn1nnnc1SCC(=O)Nc1ccccc1C(=O)NCc1ccccc1	i	-0.54	-0.638	i	-16.1	-50.0
Cc1ccc(CO/N=C/C2=C(Cl)c3ccccc3CC2)cc1	i	-0.05	-1.52	i	-21.7	78.6*
OCC1CCCC(n2cnc3c(=S)nc[nH]c32)O1 (stereo not given)	/	-0.02	0.147	i	-21.6	/
CS(=O)(=O)ON=C1CCN(S(=O)(=O)c2ccccc2)CC1	i	3.51*	-0.178	i	-19.9	/
CCN(CC)c1ccc(/C=C/C(=O)c2cccnc2)cc1	i	1.34	0.484	i	-15.1	41.5
CC(C)(C)c1nc(SCC(=O)c2ccccc2)c2ccccc2n1	+	-1.51	0.149	i	2.4	/
O=C(CSc1ncccn1)NC(=O)Nc1ccc2c(c1)OCCO2	i	0.02	-1.26	i	-7.7	26.7
COc1ccc(-c2cc(C(F)(F)F)c(C#N)c(SCC(=O)Nc3ccccc3C#N)n2)cc1	+	0.35	0.143	i	-19.5	-46.1
O=C(CN1C(=O)c2ccccc2C1=O)N1CCN=C1c1ccccc1	/	0.18	0.417	i	-4.9	/
CCOC(=O)C1(Cc2ccc(Cl)cc2)CCN(C(=O)c2ccoc2)CC1	i	-0.94	-0.986	i	-21.5	/
COc1nc(OC)nc(N2CCC(C(=O)NCc3cccs3)CC2)n1	i	3.48*	-0.736	i	-19.9	-5.3
COc1ccc(OC)c(NS(=O)(=O)c2ccc(N3CCCC3=O)cc2)c1	+	-1.57	0.648	i	-22.7	/
COc1cc(/C=C2\SC(=S)N(c3cccnc3)C2=O)ccc1O	/	0.04	-0.128	2.81*	-5.8	/
CCc1cc(SC#N)cc(CC)c1NC(=O)CCl	i	0.39	-1.66	i	-6.4	0.0
Cc1cc(C)cc(OCc2nc3ncc(Br)cc3[nH]2)c1	+	/	-0.564	i	-3.1	-28.6
SMILES	Autophagy HCS	Insulin prom up	Dynein transport	HSV replic up	Furin inh	INS promoter inh
N#C/C(=C\C1CC2C=CC1C2)c1nc2ccccc2[nH]1 (stereo not given)	i	0.58	-0.344	i	-20.2	78.6*
CCCCCC(=O)Nc1ccc2oc(-c3cncc(Br)c3)nc2c1	+	1.4	2.17	i	-0.2	-28.6
OCCNc1nc(-c2ccccc2)c2cc(Cl)ccc2n1	+	/	-0.355	i	-20.8	-4.3
N#CCSc1nnc(-c2sc3ccccc3c2Cl)o1	+	-0.06	-0.127	i	-14.9	-423.1
Cc1ccc(-c2nnn(C/C(N)=N/O)n2)cc1	i	0.71	-1.05	i	-29.6	-6.2
Nc1cccc(-n2nnnc2CN2CCOCC2)c1	i	/	0.443	i	-19.9	33.3
Cc1ccc(C)c(N2C(=O)CN=C2Nc2ccccc2Cl)c1	i	0.77	0.869	i	25.2*	70.0
Cc1ccc2c(c1)Oc1ccc([N+](=O)[O-])cc1C(=O)N2	i	-0.13	0.859	i	-14.8	-9.1
CCNc1nc(NCC)n2c(SCC(=O)c3ccccc3Cl)nnc2n1	i	0.69	-0.624	/	-31.8	21.4
COc1cc2c3nnc(-c4ccc(F)cc4)c-3cn(Cc3cccc(C)c3)c2cc1OC	i	-0.18	2.26	i	-24.3	/
CN(C)C(C)(C)/C=C/C(O)(c1ccccc1)c1ccccc1	/	-0.59	-0.0636	i	-14.4	/
CCC(=O)n1nc(-c2ccc(OC)cc2)nc1SC	i	/	0.221	i	-18.8	89.2*
Cc1ccc(-c2nnc(Nc3ccc4c(c3)OCO4)c3ccccc23)cc1S(=O)(=O)NC(C)C	i	-0.66	1.37	i	-11.1	28.6
Cc1ccc(N=Nc2c(N)nn3c(C)cc(C)nc23)cc1	i	/	0.603	i	-6.9	81.8*
CCOC(=O)c1ccccc1NS(=O)(=O)c1ccc(OCC)cc1	+	-0.19	-0.55	i	-9.5	-73.9
Cc1nc(C(=O)NNC(=O)c2ccc(C(F)(F)F)cc2)cs1	/	-0.21	-0.447	i	-23.5	/
CC(=O)c1ccc(Nc2cc(C)nc3c(C)cc(C)cc23)cc1	+	/	-0.33	i	6.9	/
CC(C)c1ccc(-n2cnn(-c3ncccc3[N+](=O)[O-])c2=O)cc1	i	0.76	1.1	i	-21.7	/
CCN(CC)C(=O)c1sc2c(c1C)c(=O)n(-c1ccc(C)c(C)c1)c(=O)n2CC(=O)NCC1CCCO1 (stereo not given)	i	0.1	2.04	i	-10.0	83.3*
CCCOc1ccc(C2C(C(=O)OC)=CN(CCOC)C=C2C(=O)OC)cc1	i	0.55	0.805	i	-28.0	16.7
CN(C)C=Nc1c(Br)cc(Br)c2nonc12	+	/	-3.3	?	-9.3	-203.0
COc1ccc(/C=N/c2oc(C)c(C)c2C#N)c(OC)c1	+	0.95	1.15	i	-10.6	/
CC(C)CC(NC(N)=O)C(=O)Nc1ccc(Oc2ccccc2)cc1 (stereo not given)	i	2.35	-0.295	i	-46.7	/
CCc1nnc(NC(=O)CSc2nnc(COc3cccc(C)c3)o2)s1	i	1.15	1.36	i	-18.5	75.0*
CC(=O)Nc1c(C(=O)c2ccccc2)oc2ccccc12	i	0.37	-0.207	i	0.7	71.4*
O=C(N/N=C/c1ccc(COc2ccc(Br)cc2)o1)c1ccco1	i	-0.09	-0.65	i	-23.3	-38.7
